# Source: ChEMBL document CHEMBL2380224, “Fragment-based ligand design of novel potent inhibitors of tankyrases” (J Med Chem, 2013)
# What was measured:
# [1] = organism: Homo sapiens; assay: Selectivity ratio of IC50 for TNKS1 (unknown origin) to IC50 for TNKS2 PARP domain (947 to 1162) (unknown origin)
# [2] = organism: Homo sapiens; assay: Selectivity ratio of IC50 for PARP6 (unknown origin) to IC50 for TNKS2 PARP domain (947 to 1162) (unknown origin)
# [3] = target: T1, Poly [ADP-ribose] polymerase tankyrase-1 (Homo sapiens, UniProt O95271); assay: Inhibition of TNKS1 (unknown origin)
# T1 sequence (O95271 whole entry): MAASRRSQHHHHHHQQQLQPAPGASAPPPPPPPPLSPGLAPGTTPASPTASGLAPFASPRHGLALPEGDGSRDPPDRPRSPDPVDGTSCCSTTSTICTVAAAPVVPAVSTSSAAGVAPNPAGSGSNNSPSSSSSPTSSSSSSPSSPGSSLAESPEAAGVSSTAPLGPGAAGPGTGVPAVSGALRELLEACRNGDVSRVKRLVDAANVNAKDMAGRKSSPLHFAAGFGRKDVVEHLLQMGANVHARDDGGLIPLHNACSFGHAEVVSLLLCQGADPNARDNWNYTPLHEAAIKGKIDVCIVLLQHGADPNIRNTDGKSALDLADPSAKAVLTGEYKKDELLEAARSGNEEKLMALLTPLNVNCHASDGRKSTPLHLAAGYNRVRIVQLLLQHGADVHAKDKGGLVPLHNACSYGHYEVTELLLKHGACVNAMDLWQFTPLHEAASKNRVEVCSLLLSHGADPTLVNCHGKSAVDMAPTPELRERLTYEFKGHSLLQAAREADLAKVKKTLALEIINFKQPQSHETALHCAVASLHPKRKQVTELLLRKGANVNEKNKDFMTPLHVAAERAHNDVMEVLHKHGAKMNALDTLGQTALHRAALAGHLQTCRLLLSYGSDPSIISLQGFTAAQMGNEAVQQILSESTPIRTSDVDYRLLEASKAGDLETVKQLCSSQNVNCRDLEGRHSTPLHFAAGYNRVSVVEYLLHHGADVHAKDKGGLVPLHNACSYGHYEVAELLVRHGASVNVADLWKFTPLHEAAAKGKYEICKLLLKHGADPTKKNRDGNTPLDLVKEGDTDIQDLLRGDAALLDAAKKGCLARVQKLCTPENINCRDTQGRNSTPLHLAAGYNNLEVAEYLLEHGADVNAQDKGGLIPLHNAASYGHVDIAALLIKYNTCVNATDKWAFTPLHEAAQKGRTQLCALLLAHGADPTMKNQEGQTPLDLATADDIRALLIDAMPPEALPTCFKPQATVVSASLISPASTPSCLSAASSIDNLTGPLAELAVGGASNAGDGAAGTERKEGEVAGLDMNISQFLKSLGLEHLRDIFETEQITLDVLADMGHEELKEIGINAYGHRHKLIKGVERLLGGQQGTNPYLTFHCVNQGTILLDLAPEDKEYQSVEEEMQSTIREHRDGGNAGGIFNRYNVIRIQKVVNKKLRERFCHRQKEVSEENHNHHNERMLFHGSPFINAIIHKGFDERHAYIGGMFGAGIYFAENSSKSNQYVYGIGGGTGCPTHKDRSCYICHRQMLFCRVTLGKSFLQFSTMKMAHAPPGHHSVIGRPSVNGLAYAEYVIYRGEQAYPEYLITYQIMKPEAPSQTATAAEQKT
# [4] = target: Poly [ADP-ribose] polymerase 2 (Homo sapiens, UniProt Q9UGN5); assay: Inhibition of PARP2 (unknown origin)
# [5] = organism: Homo sapiens; assay: Selectivity ratio of IC50 for PARP2 (unknown origin) to IC50 for TNKS2 PARP domain (947 to 1162) (unknown origin)
# [6] = target: T2, Poly [ADP-ribose] polymerase tankyrase-2 (Homo sapiens, UniProt Q9H2K2); assay: Inhibition of auto-PARsylation of GST-tagged TNKS2 PARP domain (947 to 1162) (unknown origin) expressed in Escherichia coli BL21(DE3) after 2 hrs by LC/MS analysis
# T2 sequence (Q9H2K2 whole entry): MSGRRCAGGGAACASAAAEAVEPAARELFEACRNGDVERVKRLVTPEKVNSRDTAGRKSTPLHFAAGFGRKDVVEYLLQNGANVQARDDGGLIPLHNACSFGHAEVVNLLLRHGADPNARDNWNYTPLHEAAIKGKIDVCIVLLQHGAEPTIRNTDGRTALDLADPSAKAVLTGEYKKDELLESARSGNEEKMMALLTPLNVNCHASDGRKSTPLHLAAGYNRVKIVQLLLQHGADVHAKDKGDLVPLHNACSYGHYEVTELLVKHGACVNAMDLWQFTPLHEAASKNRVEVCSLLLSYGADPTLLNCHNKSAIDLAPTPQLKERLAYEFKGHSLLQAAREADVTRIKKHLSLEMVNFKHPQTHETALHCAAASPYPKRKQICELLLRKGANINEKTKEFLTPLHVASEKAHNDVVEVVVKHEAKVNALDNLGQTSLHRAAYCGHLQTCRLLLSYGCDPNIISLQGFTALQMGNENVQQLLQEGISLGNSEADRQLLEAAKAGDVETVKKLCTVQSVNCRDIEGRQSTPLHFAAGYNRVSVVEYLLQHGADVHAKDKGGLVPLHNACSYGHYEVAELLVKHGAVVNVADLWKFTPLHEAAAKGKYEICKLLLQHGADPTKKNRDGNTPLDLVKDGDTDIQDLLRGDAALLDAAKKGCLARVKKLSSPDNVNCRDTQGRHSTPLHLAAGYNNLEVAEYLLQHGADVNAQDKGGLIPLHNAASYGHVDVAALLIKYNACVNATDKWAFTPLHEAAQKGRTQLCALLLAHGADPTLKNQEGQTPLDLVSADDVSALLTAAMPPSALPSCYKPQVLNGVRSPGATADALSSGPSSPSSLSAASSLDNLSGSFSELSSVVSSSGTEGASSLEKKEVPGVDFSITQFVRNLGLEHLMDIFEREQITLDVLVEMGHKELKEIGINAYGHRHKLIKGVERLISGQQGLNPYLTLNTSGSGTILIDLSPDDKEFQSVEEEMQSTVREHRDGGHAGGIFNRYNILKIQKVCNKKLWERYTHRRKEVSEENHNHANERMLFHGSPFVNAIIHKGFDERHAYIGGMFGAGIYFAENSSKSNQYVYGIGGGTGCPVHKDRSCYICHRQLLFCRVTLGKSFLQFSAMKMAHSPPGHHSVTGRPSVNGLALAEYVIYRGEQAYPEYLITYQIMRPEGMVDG
# [7] = target: T2, Poly [ADP-ribose] polymerase tankyrase-2; assay: Binding affinity to 6His-tagged TNKS2 PARP domain (947 to 1162) (unknown origin) expressed in Escherichia coli BL21(DE3) by surface plasmon resonance analysis
# Procedure, shortened: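 SPR on a Biacore instrument. Running buffer: 20 mM PBS pH 7.4, 0.05% Tween20, 2% DMSO. His-tagged TNKS2 (20 μg/mL in 20 mM PBS pH 7.4) was capture-coupled at 10 μL/min onto a Ni²⁺/NHS doubly preactivated NTA chip, to a target of 5000 RU.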
# [8] = target: Protein mono-ADP-ribosyltransferase PARP6 (Homo sapiens, UniProt Q2NL67); assay: Inhibition of PARP6 (unknown origin)
# Chain of Protein mono-ADP-ribosyltransferase PARP6 (Q2NL67 whole entry): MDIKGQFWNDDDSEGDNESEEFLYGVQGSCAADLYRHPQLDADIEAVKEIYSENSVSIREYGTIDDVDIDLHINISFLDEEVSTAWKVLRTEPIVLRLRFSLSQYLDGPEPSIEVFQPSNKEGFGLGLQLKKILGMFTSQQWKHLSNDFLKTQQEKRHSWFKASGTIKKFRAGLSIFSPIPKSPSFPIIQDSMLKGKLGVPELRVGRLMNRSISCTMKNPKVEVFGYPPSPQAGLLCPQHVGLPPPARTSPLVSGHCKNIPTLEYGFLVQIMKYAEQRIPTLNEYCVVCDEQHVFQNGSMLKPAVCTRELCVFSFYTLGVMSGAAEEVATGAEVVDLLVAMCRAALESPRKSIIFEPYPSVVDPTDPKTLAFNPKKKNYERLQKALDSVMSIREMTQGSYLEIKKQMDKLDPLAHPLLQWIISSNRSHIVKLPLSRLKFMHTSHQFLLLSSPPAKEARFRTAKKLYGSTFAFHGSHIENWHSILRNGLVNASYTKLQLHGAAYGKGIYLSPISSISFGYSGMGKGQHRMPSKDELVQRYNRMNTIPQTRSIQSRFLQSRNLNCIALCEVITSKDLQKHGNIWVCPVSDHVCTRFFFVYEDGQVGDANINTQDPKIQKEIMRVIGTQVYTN
# Chain of Poly [ADP-ribose] polymerase 2 (Q9UGN5 whole entry, the tested form may be a part): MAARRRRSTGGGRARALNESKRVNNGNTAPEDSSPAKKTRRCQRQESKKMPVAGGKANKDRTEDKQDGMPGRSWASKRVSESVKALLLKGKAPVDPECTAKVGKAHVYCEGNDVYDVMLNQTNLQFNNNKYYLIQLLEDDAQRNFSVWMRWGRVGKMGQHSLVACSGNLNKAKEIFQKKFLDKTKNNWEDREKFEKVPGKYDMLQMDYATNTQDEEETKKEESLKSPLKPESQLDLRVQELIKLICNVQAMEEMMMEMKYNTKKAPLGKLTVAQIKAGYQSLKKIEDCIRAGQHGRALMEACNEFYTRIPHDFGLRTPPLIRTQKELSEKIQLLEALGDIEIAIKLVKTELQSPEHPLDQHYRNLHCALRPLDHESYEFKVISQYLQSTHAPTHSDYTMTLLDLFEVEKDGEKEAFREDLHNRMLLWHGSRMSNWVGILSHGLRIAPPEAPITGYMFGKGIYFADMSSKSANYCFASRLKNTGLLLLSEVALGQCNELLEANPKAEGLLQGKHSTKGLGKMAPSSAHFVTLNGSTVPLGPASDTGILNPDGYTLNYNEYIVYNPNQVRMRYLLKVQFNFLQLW
smiles,measurement,setting,value
Cc1cc(=O)[nH]c2cc(-c3ccccc3F)ccc12,Ratio IC50,[1],16.5
same,Ratio IC50,[2],> 100
same,IC50,[3],860 nM
same,IC50,[4],> 10000 nM
same,Ratio IC50,[5],> 100
same,IC50,[6],52 nM
same,Kd,[7],280 nM
same,IC50,[8],> 10000 nM
